Measured values from ChEMBL document CHEMBL1126785, “Peptidomimetic HIV protease inhibitors: phosphate prodrugs with improved biological activities” (J Med Chem, 1993).

Tests used:
[1] = molecular target: Human immunodeficiency virus type 1 protease (Human immunodeficiency virus 1, UniProt Q72874); experiment: Tested for inhibitory activity against HIV-1 protease
Outline: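 Recombinant HIV-1 protease hydrolysing 2.5 mM synthetic octapeptide substrate H-Val-Ser-Gln-Asn-Tyr-Pro-Ile-Val-OH, with or without inhibitor. Run at 30 °C in 100 mM sodium acetate pH 5.5 with 10% glycerol, 5% ethylene glycol and 0.1% Nonidet P-40. Stopped after 30 min with 1% trifluoroacetic acid; hydrolysis quantified by HPLC.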

[2] = test system: Human immunodeficiency virus 1; experiment: (§1) Tested for the inhibition of p24 production in HIV-1 IIIB infected human peripheral blood mononuclear cells (PBMC); type: functional
Outline: (§2)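 Human PBMC (5×10^4 cells) were infected with HIV-1 IIIB at MOI 0.003 for 90 min. They were then kept in triplicate wells with continuous compound present for 7 days; compounds came from 10 mM DMSO stocks. Supernatant p24 was measured by ELISA. IC50 and IC90 were taken from linear regression on the linear part of the dose-response curve.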

[3] = test system: Human immunodeficiency virus 1; experiment: as §1; type: functional, organism-based; outline: as §2

In the case of `CC[C@H](C)[C@H](NC(=O)[C@H](C(C)C)[C@@H](O)[C@H](O)[C@H](CC1CCCCC1)NC(=O)[C@H](Cc1c[nH]cn1)NC(=O)COc1cccc2ccccc12)C(=O)NCc1ccccn1`, the Ki [1] is reported as under 1 nM, the IC90 [2] is reported as 223 nM and the IC50 [3] is reported as 50.2 nM.
